Assays:
Prostacyclin synthase = target: T1, Prostacyclin synthase (Homo sapiens, UniProt Q16647); assay: In vitro inhibition of Prostaglandin I2 synthase in cultured human endothelial cells
T1 sequence (Q16647 whole entry): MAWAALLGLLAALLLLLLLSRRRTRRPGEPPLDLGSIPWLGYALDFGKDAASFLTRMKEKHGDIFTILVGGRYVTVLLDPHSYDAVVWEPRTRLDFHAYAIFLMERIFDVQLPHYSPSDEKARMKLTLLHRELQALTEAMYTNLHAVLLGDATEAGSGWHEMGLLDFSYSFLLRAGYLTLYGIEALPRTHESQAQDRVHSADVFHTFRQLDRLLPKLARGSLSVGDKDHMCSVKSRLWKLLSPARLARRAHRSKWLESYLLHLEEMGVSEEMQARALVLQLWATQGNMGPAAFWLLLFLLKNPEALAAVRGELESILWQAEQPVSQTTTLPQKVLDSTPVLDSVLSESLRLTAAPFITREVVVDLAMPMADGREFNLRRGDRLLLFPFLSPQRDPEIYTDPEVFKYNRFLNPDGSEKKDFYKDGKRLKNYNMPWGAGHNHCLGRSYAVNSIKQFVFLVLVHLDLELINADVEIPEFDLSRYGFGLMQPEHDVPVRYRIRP

Homo sapiens = organism: Homo sapiens; assay: In vitro inhibition of U-46,619-induced aggregation of unwashed human platelets.; format: functional; conditions: for Kb: Homo sapiens, read-out: pA2 (converted)
How it was run: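 Citrated (3.2%) human venous blood spun at 200g for 10 min. Platelet-rich plasma aggregated with U46619 with or without several antagonist concentrations.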

Thromboxane-A synthase = target: T2, Thromboxane-A synthase (Homo sapiens, UniProt P24557); assay: In vitro Inhibition of thromboxane synthase from human blood platelet microsomes
T2 sequence (P24557 whole entry): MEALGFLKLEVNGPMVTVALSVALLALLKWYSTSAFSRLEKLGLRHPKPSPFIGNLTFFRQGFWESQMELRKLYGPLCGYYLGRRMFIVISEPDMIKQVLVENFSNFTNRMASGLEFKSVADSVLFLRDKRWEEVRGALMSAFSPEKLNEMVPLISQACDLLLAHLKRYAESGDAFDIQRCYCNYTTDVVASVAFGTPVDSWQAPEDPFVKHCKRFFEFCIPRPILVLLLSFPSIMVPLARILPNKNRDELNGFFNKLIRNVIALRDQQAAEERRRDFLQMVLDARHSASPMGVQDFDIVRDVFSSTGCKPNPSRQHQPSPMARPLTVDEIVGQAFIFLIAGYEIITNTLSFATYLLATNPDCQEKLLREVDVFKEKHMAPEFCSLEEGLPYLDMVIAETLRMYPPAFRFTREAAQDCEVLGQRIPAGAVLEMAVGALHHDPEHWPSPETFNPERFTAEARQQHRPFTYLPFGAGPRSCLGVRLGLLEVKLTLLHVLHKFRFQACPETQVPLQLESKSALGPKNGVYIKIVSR
How it was run: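 Human blood platelet microsomes incubated with [1-14C]arachidonic acid with or without inhibitor. Conversion to labeled thromboxane B2 quantified radiochromatographically. n = 2.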

SMILES	IC50 (Prostacyclin synthase) [µM]	Kb (Homo sapiens) [µM]	IC50 (Thromboxane-A synthase) [µM]	pA2 (Homo sapiens)
CC(C)(Oc1ccccc1Br)C1OCC(C/C=C\CCC(=O)O)C(c2cccnc2)O1 (configuration not stated)	7	0.0631	0.029	–
CC(C)(C)c1ccc(OC(C)(C)C2OCC(C/C=C\CCC(=O)O)C(c3cccnc3)O2)cc1 (configuration not stated)	–	1.91	0.28	–
CC(C)(Oc1ccc(S(C)(=O)=O)cc1)C1OCC(C/C=C\CCC(=O)O)C(c2cccnc2)O1 (configuration not stated)	8	0.0912	0.034	–
CC(C)(Oc1ccccc1)C1OCC(C/C=C\CCC(=O)O)C(c2cccnc2)O1 (configuration not stated)	75	0.0759	0.052	–
CSc1ccc(OC(C)(C)C2OCC(C/C=C\CCC(=O)O)C(c3cccnc3)O2)c([N+](=O)[O-])c1 (configuration not stated)	5	0.00447	0.022	–
O=C(O)CC/C=C\CC1COC(c2ccc(Cl)c(Cl)c2)OC1c1cccnc1 (configuration not stated)	9	0.776	0.042	–
O=C(O)CC/C=C\CC1COC(c2ccco2)OC1c1cccnc1 (configuration not stated)	–	1.26	0.164	–
O=C(O)CC/C=C\CC1COC(c2ccccc2Cl)OC1c1cccnc1 (configuration not stated)	–	0.759	0.048	–
Cc1ccc(C#N)c(OC(C)(C)C2OCC(C/C=C\CCC(=O)O)C(c3cccnc3)O2)c1 (configuration not stated)	> 100	0.0158	0.05	–
O=C(O)CC/C=C\CC1COC(c2ccc([N+](=O)[O-])cc2)OC1c1cccnc1 (configuration not stated)	13	0.933	0.039	–
O=C(O)CC/C=C\CC1COC(c2ccsc2)OC1c1cccnc1 (configuration not stated)	–	1.58	0.5	–
CC(C)(Cc1ccccc1C#N)C1OCC(C/C=C\CCC(=O)O)C(c2cccnc2)O1 (configuration not stated)	14	0.0275	0.037	–
COc1ccc(SC(C)(C)C2OCC(C/C=C\CCC(=O)O)C(c3cccnc3)O2)c([N+](=O)[O-])c1 (configuration not stated)	–	0.158	0.04	–
O=C(O)CC/C=C\C[C@@H]1CO[C@H](c2ccccc2Cl)O[C@@H]1c1ccccc1O	–	0.00692	> 100	–
CC(C)(Oc1cccc(F)c1)C1OCC(C/C=C\CCC(=O)O)C(c2cccnc2)O1 (configuration not stated)	40	0.126	0.026	–
O=C(O)CC/C=C\CC1COC(c2cccc3ccccc23)OC1c1cccnc1 (configuration not stated)	–	0.631	0.04	–
O=C(O)CC/C=C\CC1COC(c2cccs2)OC1c1cccnc1 (configuration not stated)	–	1	0.071	–
CC(C)(Oc1ccc(F)cc1[N+](=O)[O-])C1OCC(C/C=C\CCC(=O)O)C(c2cccnc2)O1 (configuration not stated)	9	0.00251	0.02	–
CC(C)(Sc1ccccc1C#N)C1OCC(C/C=C\CCC(=O)O)C(c2cccnc2)O1 (configuration not stated)	–	0.316	0.04	–
O=C(O)CC/C=C\CC1COC(c2ccc3ccccc3c2)OC1c1cccnc1 (configuration not stated)	–	1.78	0.05	–
COC(=O)c1ccccc1OC(C)(C)C1OCC(C/C=C\CCC(=O)O)C(c2cccnc2)O1 (configuration not stated)	73	0.0646	0.066	–
COc1ccccc1OC(C)(C)C1OCC(C/C=C\CCC(=O)O)C(c2cccnc2)O1 (configuration not stated)	51	0.224	0.06	–
Cc1ccc(OC(C)(C)C2OCC(C/C=C\CCC(=O)O)C(c3cccnc3)O2)c(C#N)c1 (stereo in doubt; 7af)	12	0.00398	0.025	–

SMILES	IC50 (Prostacyclin synthase) [µM]	Kb (Homo sapiens) [µM]	IC50 (Thromboxane-A synthase) [µM]	pA2 (Homo sapiens)
CC(C)(Oc1ccccc1C#N)C1OCC(C/C=C\CCC(=O)O)C(c2cccnc2)O1 (configuration not stated)	3	0.0132	0.045	–
Cc1ccc(OC(C)(C)C2OCC(C/C=C\CCC(=O)O)C(c3cccnc3)O2)c(C#N)c1 (stereo in doubt; 7ac)	47	–	0.05	8.1
CC(C)(Sc1ccccc1)C1OCC(C/C=C\CCC(=O)O)C(c2cccnc2)O1 (configuration not stated)	–	0.2	0.04	–
O=C(O)CC/C=C\CC1COC(c2ccc(Cl)cc2Cl)OC1c1cccnc1 (configuration not stated)	2.5	0.891	0.042	–
Cc1ccc(OC(C)(C)C2OCC(C/C=C\CCC(=O)O)C(c3cccnc3)O2)c([N+](=O)[O-])c1 (stereo in doubt; 7y)	–	–	> 10	< 5
CC(C)(Oc1ccccc1F)C1OCC(C/C=C\CCC(=O)O)C(c2cccnc2)O1 (configuration not stated)	< 1	0.166	0.045	–
CC(C)(Oc1ccc(Br)cc1)C1OCC(C/C=C\CCC(=O)O)C(c2cccnc2)O1 (stereo in doubt; 7p)	< 1	–	> 10	5.61
CC(C)(Cc1ccccc1)C1OCC(C/C=C\CCC(=O)O)C(c2cccnc2)O1 (configuration not stated)	13	0.513	0.012	–
COc1ccc(OC(C)(C)C2OCC(C/C=C\CCC(=O)O)C(c3cccnc3)O2)cc1 (configuration not stated)	> 100	0.302	0.041	–
CC(C)(Cc1ccc(F)cc1)C1OCC(C/C=C\CCC(=O)O)C(c2cccnc2)O1 (configuration not stated)	2	0.0891	0.045	–
CSc1ccccc1OC(C)(C)C1OCC(C/C=C\CCC(=O)O)C(c2cccnc2)O1 (configuration not stated)	> 100	0.0891	0.036	–
O=C(O)CCCC/C=C(\c1ccccc1)c1cccnc1 [(E)-ISBOGREL]	> 100	–	–	–
CC(C)(Oc1ccc(C#N)cc1)C1OCC(C/C=C\CCC(=O)O)C(c2cccnc2)O1 (configuration not stated)	4	0.129	0.046	–
CC(=O)c1ccc(OC(C)(C)C2OCC(C/C=C\CCC(=O)O)C(c3cccnc3)O2)c([N+](=O)[O-])c1 (configuration not stated)	4	0.00151	< 0.01	–
CC(C)(Cc1ccc(F)cc1C#N)C1OCC(C/C=C\CCC(=O)O)C(c2cccnc2)O1 (configuration not stated)	7	0.00219	< 0.01	–
Cc1ccc(SC(C)(C)C2OCC(C/C=C\CCC(=O)O)C(c3cccnc3)O2)c([N+](=O)[O-])c1 (configuration not stated)	–	0.158	0.03	–
Cc1ccc(OC(C)(C)C2OCC(C/C=C\CCC(=O)O)C(c3cccnc3)O2)c([N+](=O)[O-])c1 (stereo in doubt; 7w)	33	–	0.027	8.34
COc1ccc(OC(C)(C)C2OCC(C/C=C\CCC(=O)O)C(c3cccnc3)O2)c([N+](=O)[O-])c1 (configuration not stated)	23	0.00617	0.037	–
CSc1ccc(OC(C)(C)C2OCC(C/C=C\CCC(=O)O)C(c3cccnc3)O2)cc1 (configuration not stated)	32	0.372	0.039	–
CC(C)(C1OCC(C/C=C\CCC(=O)O)C(c2cccnc2)O1)S(=O)(=O)c1ccccc1 (configuration not stated)	–	3.16	0.04	–
O=C(O)CC/C=C\CC1COC(c2cccnc2)OC1c1cccnc1 (configuration not stated)	–	0.759	0.22	–
O=C(O)CC/C=C\CC1COC(c2ccc(C(F)(F)F)cc2)OC1c1cccnc1 (configuration not stated)	–	1.78	0.044	–
